Reference: ChEMBL document CHEMBL1155688, “New pyridinium alkaloids from a marine sponge of the genus Spongia with a human phospholipase A(2) inhibitor profile” (J Nat Prod, 2000)
Active and inactive are the calls of the source. The calls are words filed in the database; no cut-off is given here.

How the values were obtained:
[1] = species on record: Sus scrofa; assay: Inhibition of pig pancreas sPLA2 at 10 uM
In short: (§1)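 Purified enzyme (Naja naja venom, porcine pancreatic, or human recombinant synovial) in 100 mM Tris-HCl, 1 mM CaCl2, pH 7.5, preincubated 5 min at 37 °C with compound or vehicle. Then incubated 15 min with autoclaved E. coli CECT 101 membranes labelled with [3H]oleic acid. Stopped with ice-cold BSA (0.07% w/v final). Supernatant radioactivity counted after centrifugation. Mean ± SEM, n = 6.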

[2] = species on record: Rattus norvegicus; assay: Inhibition of rat air pouch sPLA2 at 10 uM
In short: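 sPLA2 source was exudate supernatant from zymosan-injected rat air pouch. Preincubated 5 min at 37 °C with compound or vehicle, then 15 min with autoclaved [3H]oleate-labelled E. coli CECT 101 membranes. Stopped with ice-cold BSA (0.07% w/v final). Released radioactivity in the supernatant counted by scintillation. Mean ± SEM, n = 6.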

[3] = system: Naja naja; assay: Inhibition of Naja naja sPLA2 at 10 uM; in short: as §1
[4] = Cytotoxicity against human neutrophils up to 10 uM by MTT assay; format: cell-based; settings: neutrophil
In short: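 Viability of human neutrophils assessed by mitochondrial reduction of MTT to formazan.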

[5] = species on record: Homo sapiens; assay: Inhibition of human synovial sPLA2 at 10 uM; in short: as §1
[6] = system: Apis mellifera; assay: Inhibition of bee venom sPLA2 at 10 uM
In short: (§2)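 Radiometric sPLA2 assay on E. coli CECT 101 membranes labelled by growth for 6–8 h at 37 °C with [3H]oleic acid, then autoclaved. Bee venom or human recombinant synovial enzyme in 100 mM Tris-HCl, 1 mM CaCl2, pH 7.5. Enzyme preincubated 5 min at 37 °C with compound or vehicle, then 15 min with membranes. Stopped with ice-cold BSA and centrifuged. Supernatant radioactivity counted by scintillation. IC50 from at least four concentrations (n = 6). Mean ± SEM.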

[7] = system: RAW264.7; assay: Inhibition of cPLA2 in mouse RAW264.7 cells; format: cell-based
In short: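 Enzyme was the cytosolic fraction of murine RAW 264.7 cells. Substrate was 1-palmitoyl-2-[14C]arachidonyl-phosphatidylcholine. Compound in methanol (<1% final) added before the enzyme, then 60 min at 37 °C. Stopped with isopropanol-heptane-0.5 M H2SO4 (10:5:1). Released arachidonate in the heptane phase was cleaned on silica gel and counted.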

[8] = Inhibition of human synovial sPLA2; in short: as §2
[9] = Inhibition of bee venom sPLA2; set-up: species or system Apis mellifera; in short: as §2

Structure (SMILES)	inhibition [1] [%]	inhibition [2] [%]	inhibition [3] [%]	Activity [4]	inhibition [5] [%]	inhibition [6] [%]	Activity [7]	IC50 [8] [µM]	IC50 [9] [µM]
C[C@]1(CO)CCC[C@]2(C)[C@H]3CC[C@@H]4C=C(CC(=O)O)C(=O)C[C@H]4[C@]3(C)CC[C@H]12 [PETROSASPONGIOLIDE K]	14.3	18.8	1.3	Not Active	34.4	37.1	–	–	–
CC1(C)CCC[C@@]2(C)C1CC[C@@]1(C)c3cc[n+](CC(=O)O)cc3CCC21.[Cl-] (some centres not stated) [SPONGIDINE A]	18	17.1	0.5	Not Active	40.1	33.1	inactive	–	–
CC(=O)OC[C@@]1(C)CCC[C@@]2(C)C1CC[C@@]1(C)c3cc[n+](CC(=O)O)cc3CCC21 (some centres not stated) [SPONGIDINE B]	14.2	17.9	0.4	Not Active	34.6	32.2	inactive	–	–
CC1(C)CCC[C@@]2(C)C1CC[C@@]1(C)c3cc[n+](CCS(=O)(=O)O)cc3CCC21 (some centres not stated) [SPONGIDINE D]	7.6	19.6	0	Not Active	48.2	37.6	inactive	–	–
C[C@]1(CO)CCC[C@]2(C)[C@H]3CC[C@@H]4C(O)O[C@@H](C5=CC(=O)OC5O)C[C@H]4[C@]3(C)CC[C@H]12 (some centres not stated) [PETROSASPONGIOLIDE P]	19.5	25.6	8.7	Not Active	87.2	5.4	–	5.8	–
CC1(C)CCC[C@@]2(C)C1CC[C@@]1(C)c3cc(CCC(=O)O)[n+](CC(=O)O)cc3CCC21.[Cl-] (some centres not stated) [SPONGIDINE C]	9.1	30.9	3.1	Not Active	40.4	36.2	inactive	–	–
CC1=C(CC/C(C)=C/CCC2=CC[C@H](C3=CC(=O)OC3O)O[C@@H]2O)C(C)(C)CCC1 (some centres not stated) [MANOLIDE]	32.3	38.4	–	–	93.2	62.5	–	3.9	7.5
